Measurements: ChEMBL document CHEMBL3861974, “Discovery of a Selective Aurora A Kinase Inhibitor by Virtual Screening” (J Med Chem, 2016)
Activity calls are given as the source filed them. The calls are words filed in the database; no cut-off is given here.

Columns and labels:
[1] = target: T1, Phosphatidylinositol 5-phosphate 4-kinase type-2 gamma (Homo sapiens, UniProt Q8TBX8); assay: Binding affinity to human PIP5K2C expressed in Escherichia coli BL21 cells incubated for 1 hr by active site directed binding competition assay
T1 sequence (Q8TBX8 whole entry): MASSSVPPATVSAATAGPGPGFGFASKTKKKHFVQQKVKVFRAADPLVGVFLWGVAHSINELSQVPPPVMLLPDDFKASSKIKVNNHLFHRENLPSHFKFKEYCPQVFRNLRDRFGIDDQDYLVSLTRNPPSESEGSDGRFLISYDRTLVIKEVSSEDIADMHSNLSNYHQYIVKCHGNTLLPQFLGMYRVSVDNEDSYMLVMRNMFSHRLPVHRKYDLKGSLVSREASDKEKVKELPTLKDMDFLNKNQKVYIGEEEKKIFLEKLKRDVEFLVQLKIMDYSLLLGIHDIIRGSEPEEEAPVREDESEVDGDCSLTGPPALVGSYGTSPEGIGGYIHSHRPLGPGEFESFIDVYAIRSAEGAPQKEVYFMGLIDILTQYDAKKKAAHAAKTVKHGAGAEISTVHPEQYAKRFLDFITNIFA
Procedure, shortened: (§1)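 Kinome scan of 456 kinases using an active-site-directed binding competition assay, followed by determination of binding affinities (Kd). Aurora B in this scan was free enzyme without INCENP.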

Homo sapiens = species on record: Homo sapiens; assay: Selectivity index, ratio of IC50 for Aurora-B/INCENP (unknown origin) to IC50 for His-tagged human Aurora A kinase ([…] residues) expressed in Escherichia coli BL21 (DE3) Rosetta cells
[2] = target: T2, Aurora kinase A (Homo sapiens) (UniProt O14965); assay: Inhibition of Aurora A kinase in human HeLa Kyoto cells assessed as induction of defective chromosome alignment during metaphase at 10 uM incubated for 20 hrs; assay type: cell-based
T2 sequence (whole entry): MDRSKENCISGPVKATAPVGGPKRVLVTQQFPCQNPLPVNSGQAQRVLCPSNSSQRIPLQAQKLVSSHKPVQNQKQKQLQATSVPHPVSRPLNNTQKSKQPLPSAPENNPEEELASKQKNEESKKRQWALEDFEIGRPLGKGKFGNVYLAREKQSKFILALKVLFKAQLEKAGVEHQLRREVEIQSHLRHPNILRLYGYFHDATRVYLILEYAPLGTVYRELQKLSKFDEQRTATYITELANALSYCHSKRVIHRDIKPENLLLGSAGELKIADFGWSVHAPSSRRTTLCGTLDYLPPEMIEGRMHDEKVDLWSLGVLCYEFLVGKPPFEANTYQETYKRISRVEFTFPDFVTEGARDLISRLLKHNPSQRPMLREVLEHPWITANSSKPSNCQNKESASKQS
Procedure, shortened: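 HeLa Kyoto cells were treated overnight and stained for pThr288 Aurora A, α-tubulin and DNA. Cells with chromosomes not aligned on the metaphase plate were scored. Experiment repeated twice, SD. Rescue variant: cells transfected with GFP-Aurora A wild-type, Arg137Ala or Trp277Ala before treatment; only highest expressers analysed, ≥100 cells per condition.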

[3] = Glutathione reactivity at 30 uM assessed as retention time for GSH adduct formation after 24 hrs in presence of 5 mM GSH, pH 7.4 buffer at 37 degC by LC-MS method
Procedure, shortened: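 Test compound at 30 µM was incubated with 5 mM GSH in H2O/CH3CN (4:1) at 37 °C and followed by LC-MS over 24 h. The GSH adduct was identified by MS. Parent was quantified by integrating its 310 nm absorption peak against 9-methylcarbazole as internal control. Values are the average of two independent experiments.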

[4] = target: T3, Mitogen-activated protein kinase kinase kinase 19 (Homo sapiens, UniProt Q56UN5); assay: Binding affinity to human YSK4 expressed in Escherichia coli BL21 cells incubated for 1 hr by active site directed binding competition assay; procedure, shortened: as §1
T3 sequence (Q56UN5 whole entry): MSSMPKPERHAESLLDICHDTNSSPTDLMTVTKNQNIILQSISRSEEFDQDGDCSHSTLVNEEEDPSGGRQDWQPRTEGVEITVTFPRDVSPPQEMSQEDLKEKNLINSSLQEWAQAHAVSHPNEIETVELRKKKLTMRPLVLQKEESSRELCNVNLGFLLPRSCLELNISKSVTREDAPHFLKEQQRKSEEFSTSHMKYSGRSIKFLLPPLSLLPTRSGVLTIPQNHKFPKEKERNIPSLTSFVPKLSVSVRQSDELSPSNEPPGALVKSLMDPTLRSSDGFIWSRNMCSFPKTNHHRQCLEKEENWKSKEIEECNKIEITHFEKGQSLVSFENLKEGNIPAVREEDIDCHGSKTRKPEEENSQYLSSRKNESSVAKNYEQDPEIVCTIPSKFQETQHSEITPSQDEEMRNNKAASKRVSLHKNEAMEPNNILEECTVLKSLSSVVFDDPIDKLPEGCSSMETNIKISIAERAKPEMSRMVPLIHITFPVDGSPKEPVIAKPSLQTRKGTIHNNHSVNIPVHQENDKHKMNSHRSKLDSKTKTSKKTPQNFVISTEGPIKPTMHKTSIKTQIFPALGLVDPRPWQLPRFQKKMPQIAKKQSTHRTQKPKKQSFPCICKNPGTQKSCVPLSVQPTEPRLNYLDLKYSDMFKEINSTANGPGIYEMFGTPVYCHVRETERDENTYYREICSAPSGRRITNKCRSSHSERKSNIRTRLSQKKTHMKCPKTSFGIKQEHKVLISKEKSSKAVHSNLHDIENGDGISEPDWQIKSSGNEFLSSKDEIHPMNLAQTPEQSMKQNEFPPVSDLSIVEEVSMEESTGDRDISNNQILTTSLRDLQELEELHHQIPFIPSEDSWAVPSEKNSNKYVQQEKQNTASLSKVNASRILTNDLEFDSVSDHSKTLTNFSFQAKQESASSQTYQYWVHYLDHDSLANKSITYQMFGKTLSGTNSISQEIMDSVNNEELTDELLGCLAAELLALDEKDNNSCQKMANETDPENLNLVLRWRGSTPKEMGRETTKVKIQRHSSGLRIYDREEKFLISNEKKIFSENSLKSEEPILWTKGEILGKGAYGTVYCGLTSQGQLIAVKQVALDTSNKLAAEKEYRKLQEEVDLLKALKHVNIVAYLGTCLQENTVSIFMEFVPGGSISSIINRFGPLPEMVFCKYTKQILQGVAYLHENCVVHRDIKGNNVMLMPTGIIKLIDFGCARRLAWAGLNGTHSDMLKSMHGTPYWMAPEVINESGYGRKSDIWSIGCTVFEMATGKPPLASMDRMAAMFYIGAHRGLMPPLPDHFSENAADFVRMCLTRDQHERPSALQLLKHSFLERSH

Aurora kinase A = target: T4, Aurora kinase A (Homo sapiens, UniProt O14965); assay: Inhibition of Aurora A kinase autophosphorylation at Thr288 in human HeLa Kyoto cells incubated for 20 hrs; assay type: cell-based
T4 sequence (O14965 whole entry): T2 sequence (whole entry)

[5] = target: Death-associated protein kinase 2 (Homo sapiens, UniProt Q9UIK4); assay: Binding affinity to human DAPK2 expressed in Escherichia coli BL21 cells incubated for 1 hr by active site directed binding competition assay; procedure, shortened: as §1
Sequence of Death-associated protein kinase 2 (Q9UIK4 whole entry): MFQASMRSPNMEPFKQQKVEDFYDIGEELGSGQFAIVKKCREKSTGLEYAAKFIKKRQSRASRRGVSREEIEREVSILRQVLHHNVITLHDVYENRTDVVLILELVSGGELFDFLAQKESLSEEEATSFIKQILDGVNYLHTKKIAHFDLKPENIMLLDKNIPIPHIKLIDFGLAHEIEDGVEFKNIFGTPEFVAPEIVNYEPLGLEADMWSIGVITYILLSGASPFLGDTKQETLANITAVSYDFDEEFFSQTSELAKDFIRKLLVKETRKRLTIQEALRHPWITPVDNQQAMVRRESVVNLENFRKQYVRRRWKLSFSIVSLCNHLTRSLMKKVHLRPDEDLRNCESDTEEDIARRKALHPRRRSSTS

Kd [1]: 0.48 µM
inhibition [2]: Active
Kd [4]: 2.9 µM
IC50 (Aurora kinase A): 0.76 µM
SMILES: CCc1ccc(/N=C2\S/C(=C\c3ccnc(Nc4ccc(C(=O)O)cn4)c3)C(=O)N2C)cc1
Ratio IC50 (Homo sapiens): 75
Retention time [3]: 1.29 min
Kd [5]: 0.45 µM
